Source: ChEMBL document CHEMBL1142636 (2000)
≈ marks a conversion by molar mass, not a printed value.

Columns and labels:
[1] = tested on: HCT-8; assay: Growth inhibition of human HCT8 cells; format: functional; settings: read-out: ED50 (the source's name)
Method in brief: (§1)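 In-house cytotoxicity assay following an NCI protocol, run on a panel of human tumour lines: KB nasopharyngeal epidermoid carcinoma and HCT-8 ileocecal adenocarcinoma. Potency is reported as ED50 in µg/mL.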

[2] = tested on: XF498; assay: Growth inhibition of human XF498 cells; format: functional
Method in brief: (§2)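 Tested at the NCI in its human disease-oriented in vitro screen of 60 tumour cell lines, following the Monks et al. methods. Activity is expressed as GI50, given as log molar values.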

[3] = tested on: EKVX; assay: Growth inhibition of human EKVX cells; format: functional
[4] = tested on: UO-31; assay: Growth inhibition of human UO31 cells; format: functional; method in brief: as §2
[5] = tested on: Malme-3M; assay: Growth inhibition of human MALME-3M cells; format: functional
[6] = Growth inhibition of human […] cells; format: functional
[7] = tested on: SF-539; assay: Growth inhibition of human SF539 cells; format: functional; method in brief: as §2
[8] = tested on: K562; assay: Growth inhibition of human K562 cells; format: functional
[9] = tested on: NCI-H460; assay: Growth inhibition of human NCI-H460 cells; format: functional
[10] = tested on: UACC-257; assay: Growth inhibition of human UACC257 cells; format: functional; method in brief: as §2
[11] = tested on: NCI-H226; assay: Growth inhibition of human NCI-H226 cells; format: functional
[12] = tested on: COLO 205; assay: Growth inhibition of human COLO205 cells; format: functional
[13] = tested on: SK-MEL-28; assay: Growth inhibition of human SK-MEL-28 cells; format: functional; method in brief: as §2
[14] = Growth inhibition of human OVACR8 cells; format: functional
[15] = tested on: SNB-75; assay: Growth inhibition of human SNB75 cells; format: functional; method in brief: as §2
[16] = tested on: KM-20L2; assay: Growth inhibition of human KM20L2 cells; format: functional
[17] = tested on: HOP-18; assay: Growth inhibition of human HOP18 cells; format: functional
[18] = tested on: MOLT-4; assay: Growth inhibition of human MOLT4 cells; format: functional
[19] = Growth inhibition of human DMS144 cells; format: functional
[20] = tested on: DMS-273; assay: Growth inhibition of human DMS273 cells; format: functional
[21] = tested on: SNB-19; assay: Growth inhibition of human SNB19 cells; format: functional; method in brief: as §2
[22] = tested on: CCRF-CEM; assay: Growth inhibition of human CCRF-CEM cells; format: functional
[23] = tested on: HOP-92; assay: Growth inhibition of human HOP92 cells; format: functional
[24] = tested on: M14; assay: Growth inhibition of human M14 cells; format: functional
[25] = Growth inhibition of human OVACR5 cells; format: functional
[26] = tested on: CAKI-1; assay: Growth inhibition of human CAKI1 cells; format: functional
[27] = tested on: DLD-1; assay: Growth inhibition of human DLD1 cells; format: functional
[28] = tested on: NCI-H322M; assay: Growth inhibition of human NCI-H322M cells; format: functional
[29] = tested on: HT-29; assay: Growth inhibition of human HT29 cells; format: functional
[30] = tested on: A549; assay: Growth inhibition of human A549 cells; format: functional
[31] = tested on: UACC-62; assay: Growth inhibition of human UACC62 cells; format: functional; method in brief: as §2
[32] = tested on: HCT-15; assay: Growth inhibition of human HCT15 cells; format: functional
[33] = tested on: KM12; assay: Growth inhibition of human KM12 cells; format: functional
[34] = tested on: SN12C; assay: Growth inhibition of human SN12C cells; format: functional; method in brief: as §2
[35] = tested on: ACHN; assay: Growth inhibition of human ACHN cells; format: functional
[36] = tested on: HCC 2998; assay: Growth inhibition of human HCC2998 cells; format: functional
[37] = tested on: SW-620; assay: Growth inhibition of human SW620 cells; format: functional; method in brief: as §2
[38] = tested on: HOP-62; assay: Growth inhibition of human HOP62 cells; format: functional
[39] = Growth inhibition of human HL60(TB) cells; format: functional, HL-60(TB); settings: HL-60
[40] = tested on: KB; assay: Growth inhibition of human KB cells; format: functional; settings: read-out: ED50 (the source's name); method in brief: as §1
[41] = Growth inhibition of human OVACR4 cells; format: functional
[42] = tested on: U-251; assay: Growth inhibition of human U251 cells; format: functional; method in brief: as §2
[43] = tested on: HCT-116; assay: Growth inhibition of human HCT116 cells; format: functional
[44] = tested on: RXF 393; assay: Growth inhibition of human […] cells; format: functional
[45] = tested on: SR; assay: Growth inhibition of human SR cells; format: functional; method in brief: as §2
[46] = tested on: SK-MEL-5; assay: Growth inhibition of human SK-MEL-5 cells; format: functional; method in brief: as §2
[47] = tested on: NCI-H522; assay: Growth inhibition of human NCI-H522 cells; format: functional
[48] = tested on: SK-OV-3; assay: Growth inhibition of human SK-OV-3 cells; format: functional; method in brief: as §2
[49] = tested on: SF-295; assay: Growth inhibition of human SF295 cells; format: functional; method in brief: as §2
[50] = Growth inhibition of human LXFL529 cells; format: functional; settings: LXFL 529
[51] = tested on: SK-MEL-2; assay: Growth inhibition of human SK-MEL-2 cells; format: functional; method in brief: as §2
[52] = tested on: SF-268; assay: Growth inhibition of human SF268 cells; format: functional; method in brief: as §2
[53] = tested on: TK-10; assay: Growth inhibition of human TK10 cells; format: functional; method in brief: as §2
[54] = tested on: 786-0; assay: Growth inhibition of human 786-0 cells; format: functional
[55] = Growth inhibition of human RPMI8266 cells; format: functional
[56] = tested on: IGROV-1; assay: Growth inhibition of human IGROV1 cells; format: functional
[57] = tested on: MDA-N; assay: Growth inhibition of human MDA-N cells; format: functional
[58] = tested on: MDA-MB-435; assay: Growth inhibition of human MDA-MB-435 cells; format: functional
[59] = tested on: A498; assay: Growth inhibition of human A498 cells; format: functional
[60] = tested on: MDA-MB-231; assay: Growth inhibition of human MDA-MB-231 cells; format: functional
[61] = tested on: LOX IMVI; assay: Growth inhibition of human LOX IMVI cells; format: functional
[62] = tested on: T47D; assay: Growth inhibition of human T47D cells; format: functional; method in brief: as §2
[63] = tested on: Hs-578T; assay: Growth inhibition of human HS578T cells; format: functional
[64] = Growth inhibition of human MCF7/ADR-RES cells; format: functional; settings: NCI/ADR-RES
[65] = tested on: DU-145; assay: Growth inhibition of human DU145 cells; format: functional
[66] = tested on: PC-3; assay: Growth inhibition of human PC3 cells; format: functional
[67] = tested on: MCF7; assay: Growth inhibition of human MCF7 cells; format: functional
[68] = tested on: BT-549; assay: Growth inhibition of human BT549 cells; format: functional
[69] = tested on: NCI-H23; assay: Growth inhibition of human NCI-H23 cells; format: functional
[70] = read-out: ED50 (the source's name)

## CC1=CC(=O)c2[nH]c3ccccc3c2C1=O [MURRAYAQUINONE A]
[1]
  EC50: 5.5 µg/mL (≈ 26 µM)
[2]
  GI50: 4.37 µM
[3]
  GI50: 4.07 µM
[4]
  GI50: 3.98 µM
[5]
  GI50: 4.9 µM
[6]
  GI50: 4.57 µM
[7]
  GI50: 4.27 µM
[8]
  GI50: 5.62 µM
[9]
  GI50: 8.13 µM
[10]
  GI50: 4.57 µM
[11]
  GI50: 6.61 µM
[12]
  GI50: 4.07 µM
[12]; [70]
  EC50: 3.85 µg/mL (≈ 18.2 µM)
[13]
  GI50: 4.47 µM
[14]
  GI50: 3.98 µM
[15]
  GI50: 4.37 µM
[16]
  GI50: 25.1 µM
[17]
  GI50: 3.39 µM
[18]
  GI50: 5.37 µM
[19]
  GI50: 4.27 µM
[20]
  GI50: 4.27 µM
[21]
  GI50: 25.1 µM
[22]
  GI50: 3.31 µM
[23]
  GI50: 3.98 µM
[24]
  GI50: 4.17 µM
[25]
  GI50: 5.37 µM
[26]
  GI50: 14.5 µM
[27]
  GI50: 5.01 µM
[28]
  GI50: 25.1 µM
[29]
  GI50: 17.8 µM
[30]
  GI50: 25.1 µM
[31]
  GI50: 4.17 µM
[32]
  GI50: 4.17 µM
[33]
  GI50: 4.37 µM
[34]
  GI50: 4.57 µM
[35]
  GI50: 4.17 µM
[36]
  GI50: 7.08 µM
[37]
  GI50: 3.98 µM
[38]
  GI50: 25.1 µM
[39]
  GI50: 4.07 µM
[40]
  EC50: 5.18 µg/mL (≈ 24.5 µM)
[41]
  GI50: 4.17 µM
[42]
  GI50: 15.5 µM
[43]
  GI50: 4.47 µM
[44]
  GI50: 3.47 µM
[45]
  GI50: 5.75 µM
[46]
  GI50: 4.27 µM
[46]; [70]
  EC50: 2.58 µg/mL (≈ 12.2 µM)
[47]
  GI50: 3.8 µM
[48]
  GI50: 20.9 µM
[49]
  GI50: 4.37 µM
[50]
  GI50: 4.27 µM
[51]
  GI50: 5.37 µM
[52]
  GI50: 4.37 µM
[53]
  GI50: 5.01 µM
[54]
  GI50: 4.27 µM
[55]
  GI50: 5.89 µM
[56]
  GI50: 6.61 µM

## C=C(C)C(O)CCC1(C)C=Cc2c(c(C)cc3c2[nH]c2ccccc23)O1 (stereo unspecified)
[57]
  GI50: 3.55 µM
[4]
  GI50: 12 µM
[5]
  GI50: 11.2 µM
[6]
  GI50: 10.2 µM
[7]
  GI50: 3.63 µM
[8]
  GI50: 2.75 µM
[9]
  GI50: 2.34 µM
[10]
  GI50: 8.13 µM
[11]
  GI50: 6.31 µM
[12]
  GI50: 2.45 µM
[14]
  GI50: 10.7 µM
[15]
  GI50: 3.31 µM
[58]
  GI50: 8.32 µM
[18]
  GI50: 3.47 µM
[21]
  GI50: 11.5 µM
[22]
  GI50: 4.17 µM
[23]
  GI50: 10.2 µM
[24]
  GI50: 6.61 µM
[25]
  GI50: 2.09 µM
[59]
  GI50: 13.5 µM
[28]
  GI50: 7.94 µM
[29]
  GI50: 1.7 µM
  LC50: 6.17 µM
[60]
  GI50: 3.47 µM
[30]
  GI50: 5.01 µM
[61]
  GI50: 3.09 µM
[32]
  GI50: 1.95 µM
[62]
  GI50: 7.76 µM
[33]
  GI50: 2 µM
[33]; read-out: pLC50 (the source's name) (converted)
  CC50: 9.33 µM
[63]
  GI50: 3.16 µM
[64]
  GI50: 8.91 µM
[34]
  GI50: 9.55 µM
[35]
  GI50: 4.47 µM
[36]
  GI50: 2.19 µM
[37]
  GI50: 5.13 µM
[38]
  GI50: 2.45 µM
[65]
  GI50: 12.6 µM
[39]
  GI50: 4.27 µM
[66]
  GI50: 6.61 µM
[67]
  GI50: 12.3 µM
[68]
  GI50: 12.9 µM
[41]
  GI50: 16.6 µM
[42]
  GI50: 5.37 µM
[43]
  GI50: 9.77 µM
[44]
  GI50: 2.75 µM
[45]
  GI50: 4.47 µM
[46]
  GI50: 10 µM
[47]
  GI50: 3.31 µM
[69]
  GI50: 10.7 µM
[48]
  GI50: 11 µM
[49]
  GI50: 4.37 µM
[51]
  GI50: 2.09 µM
[52]
  GI50: 5.62 µM
[53]
  GI50: 14.1 µM
[54]
  GI50: 3.89 µM
[55]
  GI50: 2.95 µM
[56]
  GI50: 8.32 µM
